According to ChEMBL document CHEMBL1240435, “Synthesis of some 3-substituted amino-4,5-tetramethylene thieno[2,3-d][ 1,2,3]-triazin-4(3H)-ones as potential antimicrobial agents” (2010):
≈ marks a conversion by molar mass, not a printed value.

Columns and labels:
[1] = system: Aspergillus niger; assay: Antifungal activity against Aspergillus niger at 50 ug/ml after 48 hrs by agar cup diffusion method; format: functional; settings: read-out: IZ
[2] = system: Salmonella typhi; assay: Antibacterial activity against Salmonella typhi after 24 hrs by tube dilution method; format: functional, Salmonella enterica subsp. enterica serovar Typhi; settings: Salmonella enterica
[3] = system: Cryptococcus neoformans; assay: Antifungal activity against Cryptococcus neoformans after 48 hrs by tube dilution method; format: functional
[4] = system: Staphylococcus aureus; assay: Antibacterial activity against Staphylococcus aureus after 24 hrs by tube dilution method; format: functional
[5] = system: Candida albicans; assay: Antifungal activity against Candida albicans at 50 ug/ml after 48 hrs by agar cup diffusion method; format: functional; settings: read-out: IZ
[6] = system: Escherichia coli; assay: Antibacterial activity against Escherichia coli after 24 hrs by tube dilution method; format: functional
[7] = system: Aspergillus niger; assay: Antifungal activity against Aspergillus niger after 48 hrs by tube dilution method; format: functional
[8] = system: Candida albicans; assay: Antifungal activity against Candida albicans after 48 hrs by tube dilution method; format: functional
[9] = system: Staphylococcus epidermidis; assay: Antibacterial activity against Staphylococcus epidermidis after 24 hrs by tube dilution method; format: functional
[10] = system: Staphylococcus epidermidis; assay: Antibacterial activity against Staphylococcus epidermidis at 50 ug/ml after 24 hrs by agar cup diffusion method; format: functional; settings: read-out: IZ
Method in brief: (§1)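 Compounds dissolved in DMF. A fresh bacterial subculture in isotonic NaCl was mixed into sterile assay medium at 40–45 °C and poured into Petri dishes. Test solution went into marked wells. Plates stood 5 min, were covered for 1 h, then incubated at 37 °C for 24 h. Inhibition zones were measured as the average of three readings.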

[11] = system: Escherichia coli; assay: Antibacterial activity against Escherichia coli at 50 ug/ml after 24 hrs by agar cup diffusion method; format: functional; settings: read-out: IZ; method in brief: as §1
[12] = system: Salmonella typhi; assay: Antibacterial activity against Salmonella typhi at 50 ug/ml after 24 hrs by agar cup diffusion method; format: functional, Salmonella enterica subsp. enterica serovar Typhi; settings: Salmonella enterica, read-out: IZ
Method in brief: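 Agar cup diffusion against an ATCC or IMTECH standard strain. The test compound is dissolved in DMF. A fresh bacterial subculture in isotonic NaCl is mixed into sterile medium at 40–45 °C and poured into plates. Solution is added to marked wells, left 5 min, then covered 1 h. Plates are incubated at 37 °C for 24 h. The inhibition zone is the mean of three readings, with ampicillin as reference.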

[13] = system: Staphylococcus aureus; assay: Antibacterial activity against Staphylococcus aureus at 50 ug/ml after 24 hrs by agar cup diffusion method; format: functional; settings: read-out: IZ; method in brief: as §1
[14] = system: Cryptococcus neoformans; assay: Antifungal activity against Cryptococcus neoformans at 50 ug/ml after 48 hrs by agar cup diffusion method; format: functional; settings: read-out: IZ

Structure (SMILES) | zone of inhibition at 50 µg/mL [1] [mm] | MIC [2] [µg/mL] | MIC [3] [µg/mL] | MIC [4] [µg/mL] | zone of inhibition at 50 µg/mL [5] [mm] | MIC [6] [µg/mL] | MIC [7] [µg/mL] | MIC [8] [µg/mL] | MIC [9] [µg/mL] | zone of inhibition at 50 µg/mL [10] [mm] | zone of inhibition at 50 µg/mL [11] [mm] | zone of inhibition at 50 µg/mL [12] [mm] | zone of inhibition at 50 µg/mL [13] [mm] | zone of inhibition at 50 µg/mL [14] [mm]
O=c1[nH]nnc2sc3c(c12)CCCC3 | 4 | 37.5 (≈ 181 µM) | 125 (≈ 603 µM) | 37.5 (≈ 181 µM) | 3 | 50 (≈ 241 µM) | 37.5 (≈ 181 µM) | 50 (≈ 241 µM) | 37.5 (≈ 181 µM) |  |  |  |  | 
Cn1nnc2sc3c(c2c1=O)CCCC3 | 6 | 37.5 (≈ 169 µM) | 125 (≈ 565 µM) | 37.5 (≈ 169 µM) | 4 | 50 (≈ 226 µM) | 37.5 (≈ 169 µM) | 50 (≈ 226 µM) | 37.5 (≈ 169 µM) | 18 | 12 | 14 | 16 | 
CCn1nnc2sc3c(c2c1=O)CCCC3 | 6 | 37.5 (≈ 159 µM) | 125 (≈ 531 µM) | 37.5 (≈ 159 µM) | 5 | 50 (≈ 212 µM) | 37.5 (≈ 159 µM) | 50 (≈ 212 µM) | 37.5 (≈ 159 µM) | 16 | 16 | 16 | 18 | 
O=c1c2c3c(sc2nnn1-c1ccccc1)CCCC3 | 6 | 37.5 (≈ 132 µM) | 125 (≈ 441 µM) | 25 (≈ 88.2 µM) | 4 | 37.5 (≈ 132 µM) | 37.5 (≈ 132 µM) | 50 (≈ 176 µM) | 25 (≈ 88.2 µM) | 17 | 12 | 12 | 20 | 
Cc1ccccc1-n1nnc2sc3c(c2c1=O)CCCC3 | 6 | 25 (≈ 84.1 µM) | 75 (≈ 252 µM) | 25 (≈ 84.1 µM) | 4 | 37.5 (≈ 126 µM) | 25 (≈ 84.1 µM) | 37.5 (≈ 126 µM) | 25 (≈ 84.1 µM) | 18 | 14 | 12 | 20 | 
Cc1cccc(-n2nnc3sc4c(c3c2=O)CCCC4)c1 | 8 | 25 (≈ 84.1 µM) | 75 (≈ 252 µM) | 25 (≈ 84.1 µM) | 4 | 37.5 (≈ 126 µM) | 25 (≈ 84.1 µM) | 37.5 (≈ 126 µM) | 25 (≈ 84.1 µM) | 20 | 14 | 14 | 24 | 6
Cc1ccc(-n2nnc3sc4c(c3c2=O)CCCC4)cc1 | 8 | 25 (≈ 84.1 µM) | 75 (≈ 252 µM) | 25 (≈ 84.1 µM) | 5 | 37.5 (≈ 126 µM) | 25 (≈ 84.1 µM) | 37.5 (≈ 126 µM) | 25 (≈ 84.1 µM) | 28 | 20 | 18 | 28 | 5
O=c1c2c3c(sc2nnn1-c1ccc(F)cc1)CCCC3 | 10 | 12.5 (≈ 41.5 µM) | 75 (≈ 249 µM) | 6.75 (≈ 22.4 µM) | 8 | 12.5 (≈ 41.5 µM) | 12.5 (≈ 41.5 µM) | 37.5 (≈ 124 µM) | 6.75 (≈ 22.4 µM) | 32 | 26 | 24 | 32 | 8
O=c1c2c3c(sc2nnn1-c1ccccc1Cl)CCCC3 | 14 | 12.5 (≈ 39.3 µM) | 50 (≈ 157 µM) | 12.5 (≈ 39.3 µM) | 8 | 25 (≈ 78.7 µM) | 12.5 (≈ 39.3 µM) | 25 (≈ 78.7 µM) | 12.5 (≈ 39.3 µM) | 30 | 24 | 20 | 30 | 9
O=c1c2c3c(sc2nnn1-c1cccc(Cl)c1)CCCC3 | 13 | 12.5 (≈ 39.3 µM) | 50 (≈ 157 µM) | 12.5 (≈ 39.3 µM) | 8 | 25 (≈ 78.7 µM) | 12.5 (≈ 39.3 µM) | 25 (≈ 78.7 µM) | 12.5 (≈ 39.3 µM) | 30 | 26 | 24 | 32 | 8
O=c1c2c3c(sc2nnn1-c1ccc(Cl)cc1)CCCC3 | 16 | 12.5 (≈ 39.3 µM) | 37.5 (≈ 118 µM) | 12.5 (≈ 39.3 µM) | 10 | 25 (≈ 78.7 µM) | 12.5 (≈ 39.3 µM) | 25 (≈ 78.7 µM) | 12.5 (≈ 39.3 µM) | 32 | 26 | 26 | 34 | 10
O=c1c2c3c(sc2nnn1-c1ccc(F)c(Cl)c1)CCCC3 | 10 | 12.5 (≈ 37.2 µM) | 50 (≈ 149 µM) | 12.5 (≈ 37.2 µM) | 7 | 25 (≈ 74.5 µM) | 25 (≈ 74.5 µM) | 37.5 (≈ 112 µM) | 12.5 (≈ 37.2 µM) | 24 | 24 | 20 | 26 | 8
CC1(C)S[C@@H]2[C@H](NC(=O)[C@H](N)c3ccccc3)C(=O)N2[C@H]1C(=O)O [AMPICILLIN] |  | 6.25 (≈ 17.9 µM) |  | 0.5 (≈ 1.43 µM) |  | 4 (≈ 11.4 µM) |  |  | 1.56 (≈ 4.46 µM) | 36 | 28 | 26 | 40 | 
Clc1ccc(COC(Cn2ccnc2)c2ccc(Cl)cc2Cl)c(Cl)c1.O=[N+]([O-])O (stereo not drawn) [MICONAZOLE NITRATE] | 16 |  | 20 |  | 12 |  | 10 | 12.5 |  |  |  |  |  | 14
